Screens as filed in PubChem BioAssay.
Diaph act CS: compounds boosting diaphorase resazurin reduction – biochemical, uHTS, resorufin fluorescence, counter-screen for diaphorase-coupled primary assays, primary screen; Diaphorase/resazurin coupled assay, 16 min; active compounds read high; 1 = vehicle wells, 0 = NADH-free wells; activation factor at 20 µM; 190,000 compounds, 0.005% hits; AID 1229, 2008;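 active = diaphorase activity raised at least twofold by the compound at 20 µM; inactive = activation factor below 2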
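Material: bacterial diaphorase enzyme (C. kluyveri); amount: enzyme 0.07 U/mL final; reagent: NADH substrate 0.114 mM plus resazurin dye 0.1 mM, final; doses: single compound dose of 20 µM, 1% DMSO final; timing: 16 min enzyme reaction, ambient temperature; measured by: fluorescence of resorufin, 544 nm excitation, 590 nm emission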
PMI act satM6P: human PMI activators, high substrate, primary screen, biochemical, fluorescence intensity, near-saturating mannose 6-phosphate; activation factor at 20 µM; 190,000 compounds, 0.34% hits; coupled PMI enzyme assay, resazurin fluorescence, 20 min; active compounds read high; 1 = untreated enzyme, 0 = substrate-free blank; Mannose-6-phosphate isomerase (Homo sapiens), P34949;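 active = activation factor of 2 or more at 20 µM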
Target sequence (P34949 whole entry, looked up): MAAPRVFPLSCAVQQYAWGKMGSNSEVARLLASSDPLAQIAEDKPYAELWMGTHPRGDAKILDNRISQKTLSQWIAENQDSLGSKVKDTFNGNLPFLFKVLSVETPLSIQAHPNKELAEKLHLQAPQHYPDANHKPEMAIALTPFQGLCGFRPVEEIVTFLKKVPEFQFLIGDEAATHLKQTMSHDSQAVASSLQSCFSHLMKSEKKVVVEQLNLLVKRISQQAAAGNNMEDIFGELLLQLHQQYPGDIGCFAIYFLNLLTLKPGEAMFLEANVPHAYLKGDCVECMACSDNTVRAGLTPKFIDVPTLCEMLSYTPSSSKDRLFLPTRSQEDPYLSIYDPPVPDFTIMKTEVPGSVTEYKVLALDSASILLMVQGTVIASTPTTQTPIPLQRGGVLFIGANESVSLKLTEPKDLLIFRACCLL
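Test system: human PMI in coupled enzyme assay; Input: PMI at 15 ng/mL final; Medium: HEPES buffer, pH 7.4; Schedule: 20 min incubation at room temperature; Technique: resorufin fluorescence at Ex 544/Em 590 nm; Compound: 20 µM single dose; Probe or stimulus: Near-saturating mannose-6-phosphate, 1.0 mM.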
PMI act: activators of human PMI, primary screen, biochemical, fluorescence intensity, near-Km mannose 6-phosphate; purified human PMI, coupled resazurin fluorescence, 20 min; active compounds read high; 1 = vehicle control, 0 substrate-free wells; activation factor at 20 µM; 190,000 compounds, 0.005% hits; AID 1214, 2008;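 active = activation factor of 2 or more at 20 µM, relative to plate controls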
G6PDH counter: L. mesenteroides G6PDH inhibitors, counter-screen for G6PDH-coupled screening assays, biochemical, Leuconostoc mesenteroides enzyme; glucose-6-phosphate dehydrogenase [Leuconostoc mesenteroides]; Purified L. mesenteroides G6PDH, diaphorase/resazurin coupled fluorescence, 45 min; inhibition, % at 5 µM; 200,000 compounds, 0.12% hits; AID 1020, 2008; in the data active = inhibition above about 50%
Diaphorase inh: diaphorase inhibitors and chemical oxidizers, primary screen, counter-screen for diaphorase-coupled primary assays, biochemical, uHTS, resorufin fluorescence | diaphorase resazurin-to-resorufin fluorescence, NADH, 16 min; bacterial (C. kluyveri) enzyme, not human | inhibition, % at 20 µM | 190,000 compounds, 0.69% hits | AID 1217, 2008;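 active = primary screen inhibition at 20 µM above a set limit, cut at about 50% in these data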
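Test system: bacterial diaphorase enzyme (C. kluyveri); Quantity: 0.14 U/mL diaphorase, enzyme working solution; Times: reaction incubation of 16 min at room temperature; Measured by: fluorescence of resorufin formed from resazurin, Ex 544/Em 590 nm; Benchmarks: positive control minus NADH, DMSO neutral control.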
Numbers stand for hits; n = inactive; x = no result shown. Sampled rows, rich in hits. Any-hit rate of the full collection: about 1.1%.

SMILES	Diaph act CS	PMI act satM6P	PMI act	G6PDH counter	Diaphorase inh
CCOC(=O)C(C(=O)OCC)c1cc(Br)c2noc3c2c1C(=O)c1ccccc1-3	n	n	n	56	62
CC(NC(=O)c1ccccc1)C(=O)N/N=C/c1cccc([N+](=O)[O-])c1 (centres undefined)	n	n	n	n	n
NC(=S)N/N=C/c1ccc(-c2cc(Cl)c(Cl)cc2Cl)o1	n	2	n	n	n
Cc1ccc(CNC(=O)c2ccc3c(=O)n(CC4CCCO4)c(=S)[nH]c3c2)cc1 (centres undefined)	n	n	n	n	n
CC(=O)N1C(=S)NC(=O)/C1=C1/C(=O)N(CC(=O)Nc2cccc(C)c2)c2ccccc21	n	n	n	n	67
O=C(CS(=O)(=O)c1c[nH]c2ccccc12)N1CCc2ccccc21	n	n	n	n	n
O=c1c2ccccc2sn1-c1ccccc1	n	n	n	n	n
C/C(=N\NC(=O)c1ccccc1O)c1c(O)cc(C)oc1=O	n	n	n	n	n
O=c1cc(N2CCCCC2)c2ccccc2o1	n	n	n	n	n
CNC(=O)CS(=O)CC(=O)Nc1cc(OCCOC)c(Cl)cc1Cl (centres undefined)	n	n	n	n	n
Cc1csc(SCC(=O)NCc2ccccc2Cl)n1	n	n	n	n	n
CC(C)(C)OC(=O)COc1cc(OCC(=O)OC(C)(C)C)c2c(=O)cc(-c3ccccc3)oc2c1	n	n	n	n	n
C=C(C)C1CC=C(C)/C(=N/NC(=O)COc2ccc(C)cc2)C1 (centres undefined)	n	n	n	n	n
CCCCn1c(N)c(N(CCOC)C(=O)CN2c3ccccc3CC2C)c(=O)[nH]c1=O (centres undefined)	n	n	n	n	n
COc1ccc(-n2c(N)c(C(=O)NCc3ccco3)c3nc4ccccc4nc32)cc1OC	n	n	n	n	n
N#Cc1c(NC(=S)NC(=O)c2ccccc2)sc2c1CCN(CCc1ccccc1)C2	n	2.2	n	n	n
O=[N+]([O-])/C(=C\Nc1ccccc1Cl)S(=O)(=O)c1ccccc1	n	2.4	n	n	n
O=C(O)Cc1ccc(C(=O)c2ccc(Cl)cc2Cl)s1	n	n	n	n	83
O=C(NCCc1ccccc1)c1ccc2nc(-c3ccco3)c(-c3ccco3)nc2c1	n	n	n	n	n
O=C(CSc1ncccc1C(=O)O)c1cccc(C(F)(F)F)c1	n	2.2	n	n	n
CCCCN1C(=O)C2(NNc3ccccc3O2)c2ccccc21 (centres undefined)	n	2.1	n	n	n
CCOc1ccc(-n2c(C)cc(/C=C3/C(=N)N4C(=NC3=O)SN=C4S(C)(=O)=O)c2C)cc1	n	2.1	n	n	n
O=C(O)c1cc(N2N=C(C(F)(F)F)/C(=C/C=C/c3ccco3)C2=O)ccc1Cl	n	2.2	n	n	56
C=CCSC1=N/C(=C\c2cc(OCC)c(OC(C)=O)c([N+](=O)[O-])c2)C(=O)S1	n	n	n	n	57
CC(C)(C)c1ccc(-c2nc(C=O)c3ccccn23)cc1	n	n	n	n	n
SMILES	Diaph act CS	PMI act satM6P	PMI act	G6PDH counter	Diaphorase inh
Cc1ccccc1N/C(=C(/C(Cl)=C(Cl)Cl)[N+](=O)[O-])n1nnc2ccccc21	n	2.2	n	n	n
COc1cccc(CN2CCN(Cc3nc(C(C)C)cs3)CC2CCO)c1 (centres undefined)	x	x	x	n	x
Cc1cccc(OCc2nnc(SCC(=O)Nc3cccc(C(=O)N4CCOCC4)c3)n2C)c1	n	n	n	n	n
COc1cc2c(=O)c(-c3ccc(O)cc3)coc2cc1OC1OC(CO)C(O)C(O)C1O (centres undefined)	n	n	n	n	n
N#C/C(=C\c1ccc(O)c([N+](=O)[O-])c1)c1nc2ccccc2s1	n	n	n	n	96.6
O=C(Cn1ccc(C(F)(F)F)n1)N/N=C/c1ccc(N2CCOCC2)cc1	n	n	n	n	n
COc1cccc2cc(-c3ccnc(=S)[nH]3)oc12	n	n	n	n	57.5
O=[N+]([O-])c1ccccc1/C=N/n1c(-c2cccnc2)n[nH]c1=S	n	n	n	n	n
Cc1ccc(/C=N/n2c(-c3cccs3)n[nH]c2=S)cc1	n	n	n	n	n
Cc1oc2c(c1C(=O)NCc1cccnc1)C(=O)c1ccccc1C2=O	n	n	n	59	n
O=C1NCCC/C1=N/Nc1ccc(F)cc1	n	2.2	n	n	n
CC(NC(=O)C(c1ccccc1)c1ccccc1)C(=O)N1CCCCC1 (centres undefined)	n	n	n	n	n
CN1CCc2cccc3c2[C@@H]1Cc1ccc(O)c(O)c1-3	n	n	n	n	69
O=C1Nc2ccccc2N2CCCC12 (centres undefined)	n	n	n	n	60.5
C=CCSC1=N/C(=C\c2ccc3c(c2)OCO3)C(=O)S1	n	n	n	n	n
COc1ccc(C(=O)N2CCOC2CNC(=O)C(=O)NCc2ccco2)cc1 (centres undefined)	n	n	n	n	n
S=C1NC2=C(CCC/C2=C\c2ccccc2)C(c2ccccc2)N1 (centres undefined)	n	2.4	n	n	n
O=C(O)COc1ccccc1C(Nc1ccccn1)c1cc(Cl)c2cccnc2c1O (centres undefined)	n	n	n	n	51
COC1=C(OC)C(=O)C(CCCCCCCCCCO)=C(C)C1=O	n	n	n	63	57
O=C(NCc1ccccc1)c1ccc2c(=O)[nH]c3c(C(=O)NCC4CCCO4)sc(=S)n3c2c1 (centres undefined)	n	n	n	n	70
CC1=CC(C)(C)Nc2ccc(OS(=O)(=O)c3ccc(C)cc3)cc21	n	n	n	n	50
COCCN(C(=S)Nc1ccc(C)cc1)C(C)c1cccnc1 (centres undefined)	n	n	n	n	n
S=c1nc(-c2ccccc2)[nH]c2ccccc12	n	n	n	n	66
O=C(Cn1ccc([N+](=O)[O-])n1)NCc1cccnc1	n	n	n	n	n
COc1cc(NC(=S)N2CCC(C(N)=O)CC2)c(OC)cc1Cl	n	n	n	n	54.8
O=C(NC1CCCCC1)C(c1cccnc1)N(C(=O)CCl)c1cccc(Cl)c1 (centres undefined)	n	n	n	n	n
COc1ccc(N/N=C(/C)c2cnnc(-c3ccccc3)n2)cc1	n	2.4	n	n	n
CC(Sc1nnc(Nc2ccccc2)s1)C(=O)NC1CCCc2ccccc21 (centres undefined)	n	n	n	n	n
CSc1nc2oc3c(c2c2nncn12)CC(C)(C)SC3	n	2.6	n	n	n
